Source: ChEMBL document CHEMBL3352237, “Synthesis and biological evaluation of novel peptide BF2 as an antibacterial agent against clinical isolates of vancomycin-resistant enterococci” (J Med Chem, 2014)

Experiments:
Enterococcus [1] = assay: Antibacterial activity against vancomycin-resistant Enterococcus clinical isolate after 18 to 20 hrs by checkerboard titration method in presence of linezolid; format: functional
Enterococcus faecium [2] = assay: Bactericidal activity against vancomycin-resistant Enterococcus faecium clinical isolate […] after 24 hrs by two-fold serial dilution method; format: functional; conditions: isolate 27/1691, 24 h
Enterococcus faecalis [3] = assay: Bactericidal activity against vancomycin-resistant Enterococcus faecalis clinical isolate 7846 after 24 hrs by two-fold serial dilution method; format: functional; conditions: isolate 7846, 24 h
Enterococcus faecium [4] = assay: Antibacterial activity against vancomycin-resistant Enterococcus faecium clinical isolate 27/221 after overnight incubation by two-fold serial dilution method; format: functional
Enterococcus faecium [5] = assay: Antibacterial activity against vancomycin-resistant Enterococcus faecium clinical isolate 5396 after overnight incubation by two-fold serial dilution method; format: functional
Enterococcus faecalis [6] = assay: Antibacterial activity against vancomycin-resistant Enterococcus faecalis clinical isolate 7846 after overnight incubation by two-fold serial dilution method; format: functional
Enterococcus faecalis [7] = assay: Antibacterial activity against vancomycin-resistant Enterococcus faecalis clinical isolate 5814 after overnight incubation by two-fold serial dilution method; format: functional
Enterococcus faecium [8] = assay: Bactericidal activity against vancomycin-resistant Enterococcus faecium clinical isolate 6/22 after 24 hrs by two-fold serial dilution method; format: functional; conditions: isolate 6/22, 24 h
Enterococcus faecium [9] = assay: Antibacterial activity against vancomycin-resistant Enterococcus faecium clinical isolate 10177 after overnight incubation by two-fold serial dilution method; format: functional
Enterococcus faecium [10] = assay: Bactericidal activity against vancomycin-resistant Enterococcus faecium clinical isolate 3864 after 24 hrs by two-fold serial dilution method; format: functional; conditions: isolate 3864, 24 h
Enterococcus faecalis [11] = assay: Antibacterial activity against vancomycin-resistant Enterococcus faecalis clinical isolate 6093 after overnight incubation by two-fold serial dilution method; format: functional
[12] = Hemolytic activity against human RBC at MIC after 1 hr by spectrophotometry; format: ADME, cell-based; conditions: erythrocyte
Enterococcus faecium [13] = assay: Bactericidal activity against vancomycin-resistant Enterococcus faecium clinical isolate 16115 after 24 hrs by two-fold serial dilution method; format: functional; conditions: isolate 16115, 24 h
Enterococcus faecalis [14] = assay: Bactericidal activity against vancomycin-resistant Enterococcus faecalis clinical isolate 7670 after 24 hrs by two-fold serial dilution method; format: functional; conditions: isolate 7670, 24 h
Enterococcus faecalis [15] = assay: Antibacterial activity against vancomycin-resistant Enterococcus faecalis clinical isolate 21/235 after overnight incubation by two-fold serial dilution method; format: functional
Enterococcus faecium [16] = assay: Antibacterial activity against vancomycin-resistant Enterococcus faecium clinical isolate 8/224 after overnight incubation by two-fold serial dilution method; format: functional
HEK293 = assay: Cytotoxicity against HEK293 cells at 100 to 400 uM after 48 to 72 hrs by MTT assay; format: cell-based; conditions: human, hek293, 400 µM
Enterococcus [17] = assay: Antibacterial activity against vancomycin-resistant Enterococcus ATCC 29212 after overnight incubation by two-fold serial dilution method; format: functional
Enterococcus faecalis [18] = assay: Antibacterial activity against vancomycin-resistant Enterococcus faecalis clinical isolate 27728 after overnight incubation by two-fold serial dilution method; format: functional
Enterococcus faecalis [19] = assay: Bactericidal activity against vancomycin-resistant Enterococcus faecalis clinical isolate 5648 after 24 hrs by two-fold serial dilution method; format: functional; conditions: isolate 5648, 24 h
Enterococcus faecium [20] = assay: Antibacterial activity against vancomycin-resistant Enterococcus faecium clinical isolate 3864 after overnight incubation by two-fold serial dilution method; format: functional
Enterococcus faecium [21] = assay: Antibacterial activity against vancomycin-resistant Enterococcus faecium clinical isolate 17301 after overnight incubation by two-fold serial dilution method; format: functional
Enterococcus faecalis [22] = assay: Antibacterial activity against vancomycin-resistant Enterococcus faecalis clinical isolate 387702 after overnight incubation by two-fold serial dilution method; format: functional
Enterococcus faecium [23] = assay: Bactericidal activity against vancomycin-resistant Enterococcus faecium clinical isolate 12875 after 24 hrs by two-fold serial dilution method; format: functional; conditions: isolate 12875, 24 h
Enterococcus [24] = assay: Antibacterial activity against vancomycin-resistant Enterococcus ATCC 51299 after overnight incubation by two-fold serial dilution method; format: functional
Enterococcus faecium [25] = assay: Antibacterial activity against vancomycin-resistant Enterococcus faecium clinical isolate 16115 after overnight incubation by two-fold serial dilution method; format: functional
Enterococcus [26] = assay: Bactericidal activity against vancomycin-resistant Enterococcus ATCC 51299 after 24 hrs by two-fold serial dilution method; format: functional; conditions: ATCC 51299, 24 h
Enterococcus faecium [27] = assay: Antibacterial activity against vancomycin-resistant Enterococcus faecium clinical isolate 12/266 after overnight incubation by two-fold serial dilution method; format: functional
Enterococcus faecium [28] = assay: Antibacterial activity against vancomycin-resistant Enterococcus faecium clinical isolate 14643 after overnight incubation by two-fold serial dilution method; format: functional
Enterococcus faecium [29] = assay: Antibacterial activity against vancomycin-resistant Enterococcus faecium clinical isolate 18906 after overnight incubation by two-fold serial dilution method; format: functional
Enterococcus faecalis [30] = assay: Bactericidal activity against vancomycin-resistant Enterococcus faecalis clinical isolate 7077 after 24 hrs by two-fold serial dilution method; format: functional; conditions: isolate 7077, 24 h
Enterococcus faecium [31] = assay: Bactericidal activity against vancomycin-resistant Enterococcus faecium clinical isolate 31386 after 24 hrs by two-fold serial dilution method; format: functional; conditions: isolate 31386, 24 h
Rattus norvegicus = assay: Toxicity in Wistar albino rat infected with Enterococcus at MIC to 3 times MIC, iv; format: organism-based; conditions: in vivo
Enterococcus [32] = assay: Bactericidal activity against vancomycin-resistant Enterococcus ATCC 29212 assessed as log reduction at 2 times MIC after 60 to 120 mins by serial dilution method; format: functional
In short: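 Time-kill assay: enterococci exposed to peptide at 2× MIC, with viable counts read as log10 CFU/mL over a 60–120 min exposure. Run on ATCC 29212 and a clinical isolate.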

Enterococcus faecalis [33] = assay: Bactericidal activity against vancomycin-resistant Enterococcus faecalis clinical isolate 7079 after 24 hrs by two-fold serial dilution method; format: functional; conditions: isolate 7079, 24 h
Enterococcus faecium [34] = assay: Antibacterial activity against vancomycin-resistant Enterococcus faecium clinical isolate 29/203 after overnight incubation by two-fold serial dilution method; format: functional
Enterococcus faecium [35] = assay: Bactericidal activity against vancomycin-resistant Enterococcus faecium clinical isolate 23/240 after 24 hrs by two-fold serial dilution method; format: functional; conditions: isolate 23/240, 24 h
Enterococcus faecalis [36] = assay: Antibacterial activity against vancomycin-resistant Enterococcus faecalis clinical isolate 7077 after overnight incubation by two-fold serial dilution method; format: functional
Enterococcus faecalis [37] = assay: Antibacterial activity against vancomycin-resistant Enterococcus faecalis clinical isolate 22/203 after overnight incubation by two-fold serial dilution method; format: functional
Enterococcus faecium [38] = assay: Antibacterial activity against vancomycin-resistant Enterococcus faecium clinical isolate 16475 after overnight incubation by two-fold serial dilution method; format: functional
Enterococcus [39] = assay: Antibacterial activity against Enterococcus infected in iv dosed Wistar albino rat assessed as reduction in cell count after 1 hr relative to control; format: functional, organism-based
In short: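 Female Wistar albino rats, 40−45 days old, 125−150 g, 5 groups of 3. Enterococci grown in MH broth to log phase, spun at 1000g for 15 min, diluted in PBS to 4 × 10^6 CFU/mL and inoculated i.v. Treatment i.v. 1 h later at 12.5, 25 or 37.5 mg/kg. Vehicle was 0.1 mL PBS i.v.; linezolid 25 mg/kg i.v. was the positive control. Tail-vein blood taken 1 h after treatment, plated on blood agar, incubated at 37 °C in ambient air overnight, and colonies counted.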

Enterococcus faecium [40] = assay: Antibacterial activity against vancomycin-resistant Enterococcus faecium clinical isolate 27/16917 after overnight incubation by two-fold serial dilution method; format: functional; conditions: isolate 27/1691
Enterococcus faecium [41] = assay: Bactericidal activity against vancomycin-resistant Enterococcus faecium clinical isolate 8/224 after 24 hrs by two-fold serial dilution method; format: functional; conditions: isolate 8/224, 24 h

Q: What does the source list for H-RWRLLLLKKH-OH?
A: fractional inhibitory concentration index (FICI) (Enterococcus [1]): 2; MBC (Enterococcus faecium [2]): 25 µg/mL; MBC (Enterococcus faecalis [3]): 25 µg/mL; MIC (Enterococcus faecium [4]): 12.5 µg/mL; MIC (Enterococcus faecium [5]): 6.25 µg/mL; MIC (Enterococcus faecalis [6]): 12.5 µg/mL; MIC (Enterococcus faecalis [7]): 12.5 µg/mL; MBC (Enterococcus faecium [8]): 25 µg/mL; MIC (Enterococcus faecium [9]): 12.5 µg/mL; MBC (Enterococcus faecium [10]): 25 µg/mL; MIC (Enterococcus faecalis [11]): 12.5 µg/mL; Activity [12]: Non-toxic; MBC (Enterococcus faecium [13]): 25 µg/mL; MBC (Enterococcus faecalis [14]): 25 µg/mL; MIC (Enterococcus faecalis [15]): 12.5 µg/mL; MIC (Enterococcus faecium [16]): 12.5 µg/mL; Activity (HEK293): Non-toxic; MIC (Enterococcus [17]): 25 µg/mL; MIC (Enterococcus faecalis [18]): 6.25 µg/mL; MBC (Enterococcus faecalis [19]): 25 µg/mL; MIC (Enterococcus faecium [20]): 6.25 µg/mL; MIC (Enterococcus faecium [21]): 6.25 µg/mL; MIC (Enterococcus faecalis [22]): 6.25 µg/mL; MBC (Enterococcus faecium [23]): 25 µg/mL; MIC (Enterococcus [24]): 25 µg/mL; MIC (Enterococcus faecium [25]): 12.5 µg/mL; MBC (Enterococcus [26]): 25 µg/mL; MIC (Enterococcus faecium [27]): 6.25 µg/mL; MIC (Enterococcus faecium [28]): 6.25 µg/mL; MIC (Enterococcus faecium [29]): 12.5 µg/mL; MBC (Enterococcus faecalis [30]): 25 µg/mL; MBC (Enterococcus faecium [31]): 25 µg/mL; Activity (Rattus norvegicus): Non-toxic; MBC (Enterococcus [32]): 25 µg/mL; MBC (Enterococcus faecalis [33]): 25 µg/mL; MIC (Enterococcus faecium [34]): 12.5 µg/mL; MBC (Enterococcus faecium [35]): 25 µg/mL; MIC (Enterococcus faecalis [36]): 12.5 µg/mL; MIC (Enterococcus faecalis [37]): 12.5 µg/mL; MIC (Enterococcus faecium [38]): 12.5 µg/mL; Activity (Enterococcus [39]): Dose-dependent effect; MIC (Enterococcus faecium [40]): 12.5 µg/mL; MBC (Enterococcus faecium [41]): 25 µg/mL
